Results: ChEMBL document CHEMBL4627283, “Discovery and optimization of 4-oxo-2-thioxo-thiazolidinones as NOD-like receptor (NLR) family, pyrin domain-containing protein 3 (NLRP3) inhibitors” (Bioorg Med Chem Lett, 2020)
Calls of active or inactive are those of the source. The calls are words filed in the database; no cut-off is given here.

Columns and labels:
[1] = biological target: T1, NACHT, LRR and PYD domains-containing protein 3 (Homo sapiens, UniProt Q96P20); test: Inhibition of NLRP3 inflammasome (unknown origin) activation in LPS-primed bone marrow derived macrophage cells at 10 uM in presence of mono sodium urate relative to control
[2] = biological target: Cystic fibrosis transmembrane conductance regulator (Homo sapiens) (UniProt P13569); test: Inhibition of CFTR in human HT-29 cells assessed as effect on intracellular chloride efflux at 20 uM relative to control; type: cell-based
[3] = biological target: T1, NACHT, LRR and PYD domains-containing protein 3; test: Inhibition of NLRP3 inflammasome (unknown origin) activation in LPS-primed bone marrow derived macrophage cells assessed as effect on IL-1beta production in presence of nigericin by ELISA
Summary of the method: (§1)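 BMDMs pretreated with varied doses of compound, then LPS-primed and stimulated with nigericin; IL-1β in supernatant by ELISA, normalized to DMSO-treated control; IC50 given as mean ± SD.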

[4] = Half life in human liver microsomes in presence of NADPH; type: ADME, Microsome
Summary of the method: (§2)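 Stability in human and mouse liver microsomes incubated with an NADPH regenerating system; half-life (min) and hepatic clearance (mL/min/kg) determined.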

[5] = Half life in mouse liver microsomes in presence of NADPH; type: ADME, Microsome; summary of the method: as §2
Homo sapiens = species on record: Homo sapiens; test: Selectivity index, ratio of inhibition of NLRP3 inflammasome (unknown origin) activation in bone marrow derived macrophage cells at 10 uM to inhibition of CFTR in human HT-29 cells at 20 uM; type: cell-based
Summary of the method: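 Selectivity index: % NLRP3 inhibition in BMDMs at 10 μM divided by % CFTR inhibition in HT29 cells at 20 μM.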

[6] = Clearance in human liver microsomes in presence of NADPH; type: ADME, Microsome; summary of the method: as §2
[7] = Clearance in mouse liver microsomes in presence of NADPH; type: ADME, Microsome; summary of the method: as §2
[8] = biological target: T2, Interferon-inducible protein AIM2 (Homo sapiens) (UniProt O14862); test: Inhibition of AIM2 inflammasome (unknown origin) activation in bone marrow derived macrophages assessed as inhibition of poly(dA:dT)-induced IL-1beta secretion at 5 uM by ELISA
T2 sequence (whole entry): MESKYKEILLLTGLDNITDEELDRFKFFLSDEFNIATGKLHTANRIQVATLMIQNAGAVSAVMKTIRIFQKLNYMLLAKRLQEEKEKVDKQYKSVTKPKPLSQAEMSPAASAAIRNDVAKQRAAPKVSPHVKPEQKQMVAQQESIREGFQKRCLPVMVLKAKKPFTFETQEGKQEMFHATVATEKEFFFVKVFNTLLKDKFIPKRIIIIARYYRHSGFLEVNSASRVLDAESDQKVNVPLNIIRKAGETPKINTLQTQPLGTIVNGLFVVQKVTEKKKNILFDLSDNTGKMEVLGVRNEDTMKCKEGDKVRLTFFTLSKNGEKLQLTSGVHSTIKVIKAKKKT
Summary of the method: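 LPS-primed BMDMs treated with compound (5 μM), then transfected with poly(dA:dT) (0.5 µg/ml) using Lipofectamine for various times; supernatant IL-1β by ELISA.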

[9] = biological target: T1, NACHT, LRR and PYD domains-containing protein 3; test: Inhibition of NLRP3 inflammasome (unknown origin) activation in LPS-primed bone marrow derived macrophages assessed as inhibition of IL-1beta secretion at 5 uM in presence of mono sodium urate by ELISA; details: TDE = time-dependent effect
Summary of the method: (§3)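 LPS-primed BMDMs treated with compound (5 μM) and stimulated with nigericin (10 µM), ATP (2.5 mM) or MSU (150 µg/mL), over a time course or at increasing agonist doses; secreted IL-1β by ELISA.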

Mus musculus [10] = species on record: Mus musculus; test: Reversal of NLRP3 mediated metabolic disorder in mouse model of diabetes; type: functional, organism-based
[11] = biological target: T1, NACHT, LRR and PYD domains-containing protein 3; test: Inhibition of NLRP3 inflammasome (unknown origin) activation in LPS-primed bone marrow derived macrophages assessed as inhibition of IL-1beta secretion at 5 uM in presence of ATP by ELISA; details: TDE = time-dependent effect; summary of the method: as §3
[12] = biological target: NLR family CARD domain-containing protein 4 (Homo sapiens) (UniProt Q9NPP4); test: Inhibition of NLRC4 inflammasome (unknown origin) activation in bone marrow derived macrophages assessed as inhibition of Salmonella-induced IL-1beta secretion at 5 uM by ELISA
Summary of the method: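 LPS-primed BMDMs treated with compound (5 μM), then infected with Salmonella typhimurium for different times; supernatant IL-1β by ELISA.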

[13] = biological target: T1, NACHT, LRR and PYD domains-containing protein 3; test: Inhibition of NLRP3 inflammasome (unknown origin) activation in bone marrow derived macrophage cells assessed as effect on mono sodium urate-induced TNF-alpha secretion at 5 uM by ELISA
Summary of the method: (§4)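 LPS-primed BMDMs given compound (5 μM), then nigericin (10 µM), ATP (2.5 mM) or MSU (150 µg/mL); TNF-α in supernatant measured by ELISA.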

[14] = AUC in po or iv qd dosed Sprague-Dawley rat; type: ADME, organism-based; details: in vivo
Summary of the method: (§5)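 Sprague-Dawley rats given a single intravenous or oral dose; pharmacokinetic parameters (half-life, AUC, bioavailability) derived from the plasma profile.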

[15] = biological target: T1, NACHT, LRR and PYD domains-containing protein 3; test: Inhibition of NLRP3 inflammasome (unknown origin) activation in LPS-primed bone marrow derived macrophages assessed as inhibition of IL-1beta secretion in presence of ATP by ELISA; summary of the method: as §3
[16] = biological target: T1, NACHT, LRR and PYD domains-containing protein 3; test: Inhibition of NLRP3 inflammasome (unknown origin) activation in LPS-primed bone marrow derived macrophages assessed as inhibition of IL-1beta secretion at 5 uM in presence of nigericin by ELISA; details: TDE = time-dependent effect; summary of the method: as §3
[17] = Oral bioavailability in Sprague-Dawley rat administered as single dose; type: ADME, organism-based; details: in vivo; summary of the method: as §5
Mus musculus [18] = test: In vivo inhibition of NLRP3 inflammasome activation in mouse model of cryopyrin-associated auto-inflammatory syndrome; type: functional, organism-based
[19] = biological target: T1, NACHT, LRR and PYD domains-containing protein 3; test: Inhibition of NLRP3 inflammasome (unknown origin) activation in LPS-primed bone marrow derived macrophages assessed as inhibition of IL-1beta secretion in presence of mono sodium urate by ELSIA; summary of the method: as §3
[20] = biological target: T1, NACHT, LRR and PYD domains-containing protein 3; test: Inhibition of NLRP3 inflammasome (unknown origin) activation in bone marrow derived macrophage cells assessed as effect on ATP-induced TNF-alpha secretion at 5 uM by ELISA; summary of the method: as §4
[21] = biological target: T1, NACHT, LRR and PYD domains-containing protein 3; test: Inhibition of NLRP3 inflammasome (unknown origin) activation in bone marrow derived macrophage cells assessed as effect on nigericin-induced TNF-alpha secretion at 5 uM by ELISA; summary of the method: as §4
[22] = biological target: T1, NACHT, LRR and PYD domains-containing protein 3; test: Inhibition of NLRP3 inflammasome (unknown origin) activation in LPS-primed bone marrow derived macrophages assessed as inhibition of IL-1beta secretion in presence of nigericin by ELISA; summary of the method: as §1
[23] = biological target: T1, NACHT, LRR and PYD domains-containing protein 3; test: Inhibition of NLRP3 inflammasome (unknown origin) assessed as suppression of mono sodium urate-induced IL-1beta level by immunoblot analysis
Summary of the method: (§6)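 LPS-primed BMDMs treated with graded doses of test compound, then stimulated with MSU; IL-1β and cleaved caspase-1 (p20) in culture supernatants detected by immunoblot.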

[24] = biological target: T1, NACHT, LRR and PYD domains-containing protein 3; test: Inhibition of NLRP3 inflammasome (unknown origin) assessed as suppression of mono sodium urate-induced caspase 1 activation by immunoblot analysis; summary of the method: as §6

Chain of Cystic fibrosis transmembrane conductance regulator (Homo sapiens) (P13569 whole entry, looked up, the tested form may be a part): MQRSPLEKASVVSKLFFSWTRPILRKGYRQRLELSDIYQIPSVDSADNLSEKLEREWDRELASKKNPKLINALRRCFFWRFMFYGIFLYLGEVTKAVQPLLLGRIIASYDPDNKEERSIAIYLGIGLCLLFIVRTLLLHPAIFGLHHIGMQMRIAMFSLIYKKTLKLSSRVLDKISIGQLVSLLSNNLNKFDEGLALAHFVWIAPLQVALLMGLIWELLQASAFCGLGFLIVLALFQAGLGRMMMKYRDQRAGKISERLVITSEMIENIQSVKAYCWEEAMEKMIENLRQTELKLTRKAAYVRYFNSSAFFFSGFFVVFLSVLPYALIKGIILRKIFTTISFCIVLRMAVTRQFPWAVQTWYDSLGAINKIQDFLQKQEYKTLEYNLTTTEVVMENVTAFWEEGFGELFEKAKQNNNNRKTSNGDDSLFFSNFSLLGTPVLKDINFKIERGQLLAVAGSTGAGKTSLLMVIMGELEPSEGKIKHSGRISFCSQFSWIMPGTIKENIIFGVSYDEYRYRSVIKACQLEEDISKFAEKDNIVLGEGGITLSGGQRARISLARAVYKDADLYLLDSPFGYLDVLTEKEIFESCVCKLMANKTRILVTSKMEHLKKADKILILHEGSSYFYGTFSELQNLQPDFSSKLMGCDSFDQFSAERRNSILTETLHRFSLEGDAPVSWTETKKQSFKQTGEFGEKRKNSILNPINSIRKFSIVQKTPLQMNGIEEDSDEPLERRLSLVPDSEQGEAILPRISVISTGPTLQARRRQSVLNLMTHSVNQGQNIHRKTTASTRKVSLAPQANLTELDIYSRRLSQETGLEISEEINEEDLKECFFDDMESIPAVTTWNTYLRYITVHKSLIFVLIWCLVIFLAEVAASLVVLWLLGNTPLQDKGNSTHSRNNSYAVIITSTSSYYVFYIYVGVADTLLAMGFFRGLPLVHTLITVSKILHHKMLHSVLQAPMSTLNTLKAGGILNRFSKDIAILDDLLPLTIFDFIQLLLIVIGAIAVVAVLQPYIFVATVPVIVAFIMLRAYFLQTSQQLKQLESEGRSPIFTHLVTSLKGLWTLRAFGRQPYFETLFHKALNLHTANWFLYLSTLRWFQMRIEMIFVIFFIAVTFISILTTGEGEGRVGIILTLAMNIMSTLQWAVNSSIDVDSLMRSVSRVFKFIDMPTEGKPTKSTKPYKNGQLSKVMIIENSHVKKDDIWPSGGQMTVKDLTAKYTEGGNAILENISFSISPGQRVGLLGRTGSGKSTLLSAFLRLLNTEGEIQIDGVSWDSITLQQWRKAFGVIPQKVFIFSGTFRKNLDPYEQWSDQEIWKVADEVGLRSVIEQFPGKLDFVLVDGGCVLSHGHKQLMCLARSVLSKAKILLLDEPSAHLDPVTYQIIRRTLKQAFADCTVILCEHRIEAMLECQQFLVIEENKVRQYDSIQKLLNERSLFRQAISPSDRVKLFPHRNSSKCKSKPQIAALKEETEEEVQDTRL
T1 sequence (Q96P20 whole entry, the tested form may be a part): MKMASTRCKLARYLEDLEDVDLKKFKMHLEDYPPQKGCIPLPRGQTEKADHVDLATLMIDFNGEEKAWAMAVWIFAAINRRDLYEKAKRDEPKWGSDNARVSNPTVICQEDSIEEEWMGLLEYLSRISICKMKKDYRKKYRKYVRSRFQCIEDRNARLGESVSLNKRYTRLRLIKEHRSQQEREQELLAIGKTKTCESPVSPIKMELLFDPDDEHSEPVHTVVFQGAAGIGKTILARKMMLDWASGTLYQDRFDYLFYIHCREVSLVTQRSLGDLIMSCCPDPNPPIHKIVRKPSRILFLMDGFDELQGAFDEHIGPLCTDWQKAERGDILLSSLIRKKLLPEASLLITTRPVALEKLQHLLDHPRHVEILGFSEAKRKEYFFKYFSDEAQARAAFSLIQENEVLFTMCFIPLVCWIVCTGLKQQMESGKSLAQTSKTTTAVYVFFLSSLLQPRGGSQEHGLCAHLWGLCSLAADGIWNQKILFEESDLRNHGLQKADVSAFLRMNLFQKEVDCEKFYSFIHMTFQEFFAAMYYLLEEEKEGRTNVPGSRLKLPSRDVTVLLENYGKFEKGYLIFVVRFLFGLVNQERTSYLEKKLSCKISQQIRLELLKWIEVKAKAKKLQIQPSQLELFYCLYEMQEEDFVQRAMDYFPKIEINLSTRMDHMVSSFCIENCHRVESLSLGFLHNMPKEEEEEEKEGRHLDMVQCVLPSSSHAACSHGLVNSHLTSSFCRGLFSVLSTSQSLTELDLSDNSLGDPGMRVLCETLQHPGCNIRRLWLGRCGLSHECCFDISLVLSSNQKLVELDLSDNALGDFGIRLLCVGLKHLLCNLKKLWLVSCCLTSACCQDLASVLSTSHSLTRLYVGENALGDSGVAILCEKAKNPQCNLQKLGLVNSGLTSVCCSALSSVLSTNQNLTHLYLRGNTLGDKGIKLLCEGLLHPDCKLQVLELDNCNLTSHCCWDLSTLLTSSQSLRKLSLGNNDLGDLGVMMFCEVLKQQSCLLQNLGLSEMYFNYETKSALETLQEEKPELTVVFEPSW
Chain of NLR family CARD domain-containing protein 4 (Homo sapiens) (Q9NPP4 whole entry, the tested form may be a part): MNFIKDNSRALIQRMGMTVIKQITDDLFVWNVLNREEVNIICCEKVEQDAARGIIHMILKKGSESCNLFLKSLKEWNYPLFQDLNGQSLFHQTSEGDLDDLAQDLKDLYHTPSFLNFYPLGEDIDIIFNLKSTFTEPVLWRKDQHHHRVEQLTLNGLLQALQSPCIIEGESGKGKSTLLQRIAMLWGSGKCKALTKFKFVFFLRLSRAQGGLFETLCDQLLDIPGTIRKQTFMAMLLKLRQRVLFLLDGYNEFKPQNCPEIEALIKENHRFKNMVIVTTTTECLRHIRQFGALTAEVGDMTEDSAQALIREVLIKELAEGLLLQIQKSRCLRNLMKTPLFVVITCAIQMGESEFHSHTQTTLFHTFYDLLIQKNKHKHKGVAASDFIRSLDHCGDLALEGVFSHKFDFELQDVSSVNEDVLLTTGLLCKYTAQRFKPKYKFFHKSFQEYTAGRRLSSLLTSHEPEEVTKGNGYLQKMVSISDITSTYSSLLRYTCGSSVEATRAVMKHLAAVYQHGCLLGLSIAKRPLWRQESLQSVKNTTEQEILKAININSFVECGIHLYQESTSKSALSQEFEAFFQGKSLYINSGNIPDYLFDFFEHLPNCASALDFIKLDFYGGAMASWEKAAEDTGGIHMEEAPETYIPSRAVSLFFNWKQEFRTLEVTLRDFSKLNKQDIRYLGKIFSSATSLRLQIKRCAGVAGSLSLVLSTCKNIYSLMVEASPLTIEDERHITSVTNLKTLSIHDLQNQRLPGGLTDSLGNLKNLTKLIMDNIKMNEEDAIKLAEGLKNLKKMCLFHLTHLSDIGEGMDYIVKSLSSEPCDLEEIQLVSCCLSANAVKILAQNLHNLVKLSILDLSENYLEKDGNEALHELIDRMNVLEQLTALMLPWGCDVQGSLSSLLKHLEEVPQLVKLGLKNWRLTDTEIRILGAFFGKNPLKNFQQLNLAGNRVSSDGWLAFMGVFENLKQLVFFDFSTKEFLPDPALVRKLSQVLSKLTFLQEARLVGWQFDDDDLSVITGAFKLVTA

SMILES | inhibition [1] | inhibition [2] | IC50 [3] | half-life [4] | half-life [5] | Selectivity Index (Homo sapiens) | CLhep predicted [6] | CLhep predicted [7] | other results
O=C(O)c1ccc(/C=C2\SC(=S)N(Cc3cccnc3)C2=O)cc1 | 63% | > 10% | 6.27 µM |  |  |  |  |  | 
O=C(O)c1ccc(/C=C2\SC(=S)N(Cc3ccc(-c4ccccc4)cc3)C2=O)cc1 | 73% | 11% | 7.63 µM |  |  |  |  |  | 
O=C1/C(=C/c2ccc(-c3nnn[nH]3)cc2)SC(=S)N1CCc1cccc(C(F)(F)F)c1 | 67% |  | 6.5 µM |  |  |  |  |  | 
O=C(O)c1ccc(/C=C2\SC(=S)N(Cc3cccc(OC(F)(F)F)c3)C2=O)cc1 | 29% | 12% | > 10 µM |  |  |  |  |  | 
O=C(O)c1ccc(/C=C2\SC(=O)N(Cc3cccc(C(F)(F)F)c3)C2=O)cc1 | 67% | 23% | 5.96 µM |  |  |  |  |  | 
CN1CCN(C(=O)c2ccc(/C=C3\SC(=S)N(c4cccc(OC(F)(F)F)c4)C3=O)cc2)CC1 | 76% | 69% | 2.57 µM | 27.1 min | 3.7 min | 1.1 | 12.8 mL/min/kg | 83 mL/min/kg | 
O=C1S/C(=C\c2ccc(-c3nnn[nH]3)cc2)C(=O)N1Cc1cccc(C(F)(F)F)c1 | 63% | > 10% | 5.61 µM |  |  |  |  |  | 
C[C@]12CC[C@H]3[C@@H](CCC4=CC(=O)CC[C@@]43C)[C@@H]1CC[C@@H]2O [TESTOSTERONE] |  |  |  | 277 min |  |  | 2.8 mL/min/kg |  | 
O=C1/C(=C/c2ccc(-c3nnn[nH]3)cc2)SC(=S)N1Cc1cccc(C(F)(F)F)c1 | 67% |  | 5.58 µM |  |  |  |  |  | 
O=C(Nc1ccccc1)c1ccc(/C=C2\SC(=S)N(c3cccc(C(F)(F)F)c3)C2=O)cc1 | 32% | 27% | > 10 µM |  |  | 1.19 |  |  | 
CC(C)NCC(O)COc1cccc2ccccc12 (configuration not stated) [PROPRANOLOL] |  |  |  | 15.6 min | 1.7 min |  | 15.3 mL/min/kg | 86.6 mL/min/kg | 
O=C(O)c1ccc(/C=C2\SC(=S)N(Cc3cccc(C(F)(F)F)c3)C2=O)cc1 | 83% |  | 2.4 µM | > 145 min | > 145 min |  | < 4.7 mL/min/kg | < 20.7 mL/min/kg | inhibition [8]: inactive; inhibition [9]: Tde; Activity (Mus musculus [10]): Active; inhibition [11]: Tde; inhibition [12]: inactive; inhibition [13]: inactive; AUC [14]: 1930 ng·h/mL; inhibition [15]: Dose-dependent effect; inhibition [16]: Tde; bioavailability [17]: 27%; inhibition (Mus musculus [18]): Active; inhibition [19]: Dose-dependent effect; inhibition [20]: inactive; inhibition [21]: inactive; inhibition [22]: Dose-dependent effect
O=C(O)c1ccc(/C=C2\SC(=S)N(CCc3cccc(C(F)(F)F)c3)C2=O)cc1 | 74% | > 10% | 5.91 µM |  |  |  |  |  | 
CN1CCN(C(=O)c2ccc(/C=C3\SC(=S)N(Cc4cccc(C(F)(F)F)c4)C3=O)cc2)CC1 | 35% | 10% | > 10 µM |  |  |  |  |  | 
O=C(c1ccc(/C=C2\SC(=S)N(c3cccc(C(F)(F)F)c3)C2=O)cc1)N1CCOCC1 | 81% | 74% | 2.74 µM | > 145 min | > 145 min | 1.09 | < 4.7 mL/min/kg | < 20.7 mL/min/kg | 
O=C1/C(=C/c2ccc(-c3nnn[nH]3)cc2)SC(=S)N1CCCc1cccc(C(F)(F)F)c1 | 72% | > 10% | 4.85 µM |  |  |  |  |  | 
O=C(O)c1ccc(/C=C2\SC(=S)N(c3cccc(C(F)(F)F)c3)C2=O)cc1 | 71% | 86% | 6.39 µM | 277 min | 12.6 min | 0.83 | 2.8 mL/min/kg | 69.8 mL/min/kg | inhibition [23]: Dose-dependent effect; inhibition [24]: Dose-dependent effect
O=C(O)c1ccc(/C=C2\SC(=S)N(CCCc3cccc(C(F)(F)F)c3)C2=O)cc1 | 68% |  | 4.32 µM |  |  |  |  |  | 
O=C(c1ccc(/C=C2\SC(=S)N(c3cccc(OC(F)(F)F)c3)C2=O)cc1)N1CCOCC1 | 75% | 68% | 3.18 µM | 187 min | 23.9 min | 1.1 | 3.9 mL/min/kg | 58.1 mL/min/kg | 
O=C(O)c1ccc(/C=C2\SC(=S)N(Cc3cccc(F)c3)C2=O)cc1 | 63% | > 10% | 3.52 µM |  |  |  |  |  | 
CN1CCN(C(=O)c2ccc(/C=C3\SC(=S)N(c4cccc(C(F)(F)F)c4)C3=O)cc2)CC1 | 81% | 77% | 2.69 µM | 15.6 min | 1.7 min | 1.05 | 15.3 mL/min/kg | 86.6 mL/min/kg | 
O=C(c1ccc(/C=C2\SC(=S)N(c3cccc(C(F)(F)F)c3)C2=O)cc1)N1CCC(O)CC1 | 80% | 72% | 2.44 µM | 44.1 min | 4 min | 1.11 | 10.3 mL/min/kg | 82.4 mL/min/kg | 
CN1CCN(C(=O)c2ccc(/C=C3\SC(=S)N(c4cccc([N+](=O)[O-])c4)C3=O)cc2)CC1 | 81% | 66% | 2.98 µM | 13.8 min | 1.8 min | 1.23 | 15.8 mL/min/kg | 86.5 mL/min/kg | 
